According to the EternaBench riboswitch data:

Test system: MS2 coat protein
Experiment: apparent Kd, MS2 coat protein; higher = weaker binding; RNA-MaP array; FMN 200 µM where present
Procedure, shortened: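 The apparent Kd comes from binding curves fitted cluster by cluster, filtered, and summarised as a median. Those curves followed SNAP-549-labelled MS2 coat protein from 0.7 or 1.5 nM, doubling to 3 µM, on Illumina sequencing-chip clusters where stalled E. coli RNA polymerase had transcribed the designs, without and then with constant ligand. The buffer was 100 mM Tris-HCl pH 7.5, 80 mM KCl, 4 mM MgCl2, BSA, DTT, yeast tRNA and Tween-20, and green signal was normalised to red-channel RNA signal and control-cluster median Fmax.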

[1] = designed as: OFF switch for flavin mononucleotide, no ligand
[2] = ligand present: flavin mononucleotide, designed as: OFF switch for flavin mononucleotide
[3] = designed as: ON switch for flavin mononucleotide, no ligand
[4] = ligand present: flavin mononucleotide, designed as: ON switch for flavin mononucleotide

Sequence	apparent Kd [1]	apparent Kd [2]	apparent Kd [3]	apparent Kd [4]
GUUUUGAUAGGAUAUACAUGAGGAUCACCCAUGUCCCACCCGUUACCUCUGACCCUAUGUAGAAGGAUCGUUUG	34.3 nM	26.4 nM		
CGGCAUCAUGUAGGAUAUGCGUGGCGAAGCUAUGCAGAAGGACAUGAGGAUCACCCAUGUCUUACUGUGCGUACACAGUUGCCG	6.29 nM	11.2 nM		
UUGGACGUCGUAGGAUAUGUAGGAUAUUCCUACAUGAGGAUCACCCAUGUUGACAUGGAAGACGGACAGAAGGACGAUGUCCAU			490 nM	12.8 nM
GCUGGUCGAGGAUAUACAUGACGUGCUUCGGCACGAGGUCUACAUGAGGAUCACCCAUGUAGAAGGCGACCAGC	30.8 nM	225 nM		
UAUGGUUAAGUCAGGAUAUGCUCGUAGAAGUCUAUGCAGAAGGGACAUGAGGAUCACCCAUGUAUGGUCGUGUU	94.3 nM	177 nM		
CUAUUGCGAGGAUAUGAUUUAAAUAACAUGAGGAUCACCCAUGUUUUUACGUUGUUAUGUUCAGAAGGCGUAUUGU	40.1 nM	26.3 nM		
UAUUUUUAUGUAAGGAUAUGGGUUUGGUUGCGGGCUUAGAAGGUACAUGAGGAUCACCCAUGUAUUUUGUGCAU	32.8 nM	35.3 nM		
GCUCUUGUCAAGAAGGGCUCGCGGUACGCUGCAGCAGGAUAUUGACAUGAGGAUCACCCAUGUCGACCGGAACAUCAUUGAGGG	26.2 nM	178 nM		
CCGUUACAUGAGGAUCACCCAUGUGAGGAUAUCGAUGUGACUGGCAGCGUGCGGGACUCGAGAAGGCACUUGGC	74.6 nM	58.5 nM		
UGUCUGAUCUAAUAACAUGAGGAUCACCCAUGUGUUCACAACUAGGAUAUCGAUUAUUAAAACGUCGAGAAGGAGUAUACAUUA	34.5 nM	43.6 nM		
CUUAGUUUGUAGAAGGGUGACAUGAGGAUCACCCAUGUGCGUCUCCUGAAAGACCAGGGUACGCCACAGGAUAUACAAAGUAAG			42.7 nM	47.7 nM
GUAUGAGCGAUAGGAUAUACUGAGAUUGAAUGGGUAGAAGGAUCUCUUGUGGGAAAGACAUGAGGAUCACCCAUGUCACGGACC			186 nM	100 nM
UCUGGAGCAGGAUAUAUAUGACGUGCUUCGGCACGAAGAUCACAUGAGGAUCACCCAUGUAGAAGGGCUCCAGA	109 nM	946 nM		
GCAAGAAUAGGAUAUACACCGUGUCAGCUUCUAUACAUCGCACAUGAGGAUCACCCAUGUAGAAGGGUUCUCUG	236 nM	217 nM		
GAGAAGAAGUUAGGAUAUUGGAUAGGGACGGACUAAGAAGGAGCACAUACAUGAGGAUCACCCAUGUUAGAAGAAGAUCCUCCA	32.3 nM	25.5 nM		
UCAAUUUUGCGAGGAUAUCGACCAUUCCUCUUUACAUGAGGAUCACCCAUGUUCUUUUUCUACAACGAGAAGGCGCUCAUAGUU	55.5 nM	67.1 nM		
AAAAGGCUAGGAUAUACCAGUGGGUGUAAGAACUCAAAGUUACAUGAGGAUCACCCAUGUAGAAGGAGUAAAAU	17.1 nM	40 nM		
UCCAAAUCGUAGAAGGGUGACAUGAGGAUCACCCAUGUGCAGCAACCGUGAACGGCCAUGCUGCCACAGGAUAUACGAUGGAGU			14.1 nM	29.8 nM

Sequence	apparent Kd [1]	apparent Kd [2]	apparent Kd [3]	apparent Kd [4]
AGACGGAGCUGAGGAUAUAUACAUGAGGAUCACCCAUGUAAGCUCCAGGAAACUGGAGCAAAUGUAUAGAAGGCAGCUCCGUCA	28 nM	45.9 nM		
CUGGGCGGUUUGCCCACACUGUCACAGGAUAUGCCCAAAACAUGAGGAUCACCCAUGUCAAAUACGCAGAAGGGUGAUCGGAAC			107 nM	62.5 nM
UUAAAUCAUGUAGGAUAUGCAUGGCGAAGCUACGCAGAAGGACAUGAGGAUCACCCAUGUGCUAGCUACCGGAUACGGUGGCAA	60.7 nM	264 nM		
GGAUGACAAAGUCAUCCAAAUCGAACAUGAGGAUCACCCAUGUAGGAUAUGGUACUCAAAGAGUACCAGAAGGACAUGUGCUUU	40 nM	191 nM		
UGGUACUAGGGAGGAUAUGGGAAGCUACAUGAGGAUCACCCAUGUUUAAGAAUGCCGAGAGGCAACUAGAAGGCCCUAGUACCU			30.2 nM	5.56 nM
AUACCACGAGGAUAUCGACUAUACCACAUGAGGAUCACCCAUGUUAUCCAUGUUUCGUUUCGAGAAGGCGUGGGUU	39.1 nM	33.9 nM		
GCCCUUUCUGAGGAUAUUAUCUGGUUCGAUUGAUAAGAAGGCAGUACAUGAGGAUCACCCAUGUGGUUCGUUUG	99.6 nM	242 nM		
UUGUUAUAUGUAGGAUAUGCGUAUUAUUAUUAUGCAGAAGGACAUGAGGAUCACCCAUGUAUGUUGUUGUUAUAUAUUAUAUAU	22.9 nM	26.2 nM		
GUCGGAAACGACAAAAGUACCCGAGCAGAAGGCAUGUCAUAAGACAUGAGGAUCACCCAUGUGCAUGAGGAUAUGCUCGGGUAC			5.83 nM	5.28 nM
CUUGUGUGAGGAUAUCAGUAGUAGUACGAUAGUAUUACUGCUGAGAAGGCACAUGAGGAUCACCCAUGUUCUUC	28.1 nM	24.1 nM		
GUAGCAUUCCGAGGAUAUUCAGGGCGUGGAUAUACAUGAGGAUCACCCAUGUGGCGGAAGCCUAGGGAGAAGGCGGGCUGCUUC			27.8 nM	18.6 nM
CCCAUGUUAGGAUAUAUGGAAGGGCGGACGGGCGCCCUUAGGUAGAAGGAACAUGAGGAUCACCCAUGUAAUAA	171 nM	161 nM		
GGCCGGAAUGUAGGAUAUGGAUAUUUAAAUAUACCAGAAGGACAUGAGGAUCACCCAUGUAUAAUAAUUAACAAACUUAGAUCC	32.7 nM	121 nM		
UUUCGGAGCAGAGGAUAUUACAUGAGGAUCACCCAUGUAUGAACCAAUAGCUGGAAACAGCAAUGUAAGAAGGCUGCUCCGACA	11.2 nM	182 nM		
UCCUUAAGUUAGGAUAUCGAUUGCUAUAGCAGAUGAGAAGGAGCCACAUGAGGAUCACCCAUGUCCUCACCUAU	180 nM	214 nM		
UAGCUUGACGCAGGAUAUCCAGGGCUGAGAUGAGGAGAAGGGCGCCAAACAUGAGGAUCACCCAUGUAUUAUGCAGGGUCCUCA	336 nM	315 nM		
CAUUAUUAUCGAGGAUAUCCUAUUGAAAUUCUGGGAGAAGGCGGACUCAACAUGAGGAUCACCCAUGUGGGACGGAUGCUAGGA	18.5 nM	15.4 nM		
CUUUUGUGAGGAUAUCAGUAGUAAAAAAAUAAAAUUACUUCUGAGAAGGCACAUGAGGAUCACCCAUGUUCCUC	39.5 nM	333 nM		
